What was measured:
HepG2 [1] = assay: Cytotoxicity against human HepG2 cells assessed as cell viability at 21.14 ug/ml after 4 hrs by AO/DAPI double staining relative to control; format: functional; settings: HepG2, 4 h, read-out: Activity
Procedure, shortened: (§1)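 Cells seeded at 5 × 10^5/well, grown 24 h, exposed 4 h to the three highest MTT-tested concentrations. Cell suspension loaded into cassettes coated with acridine orange (all cells) and DAPI (nonviable cells), then counted by automated fluorescence image analysis. Viability as % of total cells; three independent experiments, mean ± SEM.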

HepG2 [2] = assay: Induction of late apoptosis in human HepG2 cells assessed as induction of DNA fragmentation at 84.55 ug/ml after 4 hrs by […] relative to control; format: functional
Procedure, shortened: (§2)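 Cells seeded 48 h before a 4 h exposure; 1 μM staurosporine positive control. Cells permeabilized with ethanol, washed to remove low-molecular-weight DNA, stained with DAPI, and DNA content read by automated image cytometry. Result as % sub-G1 cells below a manually set G1/G0 peak. Three independent experiments, mean ± SEM.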

HepG2 [3] = assay: Genotoxicity in human HepG2 cells assessed as DNA strand-breakage at 21.14 ug/ml after 4 hrs by alkaline comet assay; settings: hepg2, 4 h
HepG2 [4] = assay: Cytotoxicity against human HepG2 cells assessed as cell viability at 42.28 ug/ml after 4 hrs by trypan blue dye exclusion assay relative to control; format: functional; settings: HepG2, 4 h, read-out: Activity
Procedure, shortened: (§3)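 Cells seeded at 5 × 10^5/well, grown 24 h, then exposed 4 h to the three highest MTT-tested concentrations. Trypan blue exclusion read on an automated cell counter, unstained cells counted as viable. Viability as % of total cells; three independent experiments, mean ± SEM.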

HepG2 [5] = assay: Cytotoxicity against human HepG2 cells assessed as cell viability at 5.28 ug/ml after 4 hrs by MTT assay relative to control; format: functional; settings: HepG2, 4 h, read-out: Activity
Procedure, shortened: (§4)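 HepG2 seeded at 1 × 10^5 cells/well in phenol red-free MEM, grown 24 h, then exposed 4 h to eight concentrations (dissolved in MEM; 2% Triton X100 positive control). MTT 1 mg/mL added for 2 h at 37 °C, formazan dissolved in 2-propanol, A570 minus A650. Viability as % of untreated controls; three independent experiments, mean ± SEM.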

HepG2 [6] = assay: Genotoxicity in human HepG2 cells assessed as DNA strand-breakage at 84.55 ug/ml after 4 hrs by alkaline comet assay; settings: hepg2, 4 h
HepG2 [7] = assay: Cytotoxicity against human HepG2 cells assessed as cell viability at 84.55 ug/ml after 4 hrs by trypan blue dye exclusion assay relative to control; format: functional; settings: HepG2, 4 h, read-out: Activity; procedure, shortened: as §3
HepG2 [8] = assay: Induction of early apoptosis in human HepG2 cells assessed as decrease mitochondrial membrane potential at 21.14 ug/ml after 4 hrs by JC-1 staining relative to control; format: functional; set-up: scale not given: the % may be the effect or the level left
Procedure, shortened: (§5)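 Cells seeded 48 h before a 4 h exposure; 0.5 μM valinomycin for 4 h as depolarizing positive control. Stained with JC-1 plus DAPI (necrotic cells), read by automated fluorescence image cytometry. Depolarization seen as a fall in red/green ratio; gated as % depolarized cells. Three independent experiments, mean ± SEM.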

HepG2 [9] = assay: Cytotoxicity against human HepG2 cells assessed as cell viability at 10.57 ug/ml after 4 hrs by MTT assay relative to control; format: functional; settings: HepG2, 4 h, read-out: Activity; procedure, shortened: as §4
HepG2 [10] = assay: Cytotoxicity against human HepG2 cells assessed as cell viability at 21.14 ug/ml after 4 hrs by trypan blue dye exclusion assay relative to control; format: functional; settings: HepG2, 4 h, read-out: Activity; procedure, shortened: as §3
HepG2 [11] = assay: Induction of late apoptosis in human HepG2 cells assessed as induction of DNA fragmentation at 21.14 ug/ml after 4 hrs by […] relative to control; format: functional; procedure, shortened: as §2
HepG2 [12] = assay: Cytotoxicity against human HepG2 cells assessed as cell viability at 42.28 ug/ml after 4 hrs by MTT assay relative to control; format: functional; settings: HepG2, 4 h, read-out: Activity; procedure, shortened: as §4
HepG2 [13] = assay: Genotoxicity in human HepG2 cells assessed as DNA strand-breakage at 42.28 ug/ml after 4 hrs by alkaline comet assay; settings: hepg2, 4 h
HepG2 [14] = assay: Cytotoxicity against human HepG2 cells assessed as cell viability at 42.28 ug/ml after 4 hrs by AO/DAPI double staining relative to control; format: functional; settings: HepG2, 4 h, read-out: Activity; procedure, shortened: as §1
HepG2 [15] = assay: Cytotoxicity against human HepG2 cells assessed as cell viability at 21.14 ug/ml after 4 hrs by MTT assay relative to control; format: functional; settings: HepG2, 4 h, read-out: Activity; procedure, shortened: as §4
HepG2 [16] = assay: Cytotoxicity against human HepG2 cells assessed as cell viability at 2.64 ug/ml after 4 hrs by MTT assay relative to control; format: functional; settings: HepG2, 4 h, read-out: Activity; procedure, shortened: as §4
HepG2 [17] = assay: Cytotoxicity against human HepG2 cells assessed as cell viability at 0.67 ug/ml after 4 hrs by MTT assay relative to control; format: functional; settings: HepG2, 4 h, read-out: Activity; procedure, shortened: as §4
HepG2 [18] = assay: Induction of late apoptosis in human HepG2 cells assessed as induction of DNA fragmentation at 42.28 ug/ml after 4 hrs by […] relative to control; format: functional; procedure, shortened: as §2
HepG2 [19] = assay: Induction of early apoptosis in human HepG2 cells assessed as decrease mitochondrial membrane potential at 42.28 ug/ml after 4 hrs by JC-1 staining relative to control; format: functional; set-up: scale not given: the % may be the effect or the level left; procedure, shortened: as §5
HepG2 [20] = assay: Cytotoxicity against human HepG2 cells assessed as cell viability at 84.55 ug/ml after 4 hrs by AO/DAPI double staining relative to control; format: functional; settings: HepG2, 4 h, read-out: Activity; procedure, shortened: as §1
HepG2 [21] = assay: Cytotoxicity against human HepG2 cells assessed as cell viability at 84.55 ug/ml after 4 hrs by MTT assay relative to control; format: functional; settings: HepG2, 4 h, read-out: Activity; procedure, shortened: as §4
HepG2 [22] = assay: Induction of early apoptosis in human HepG2 cells assessed as decrease mitochondrial membrane potential at 84.55 ug/ml after 4 hrs by JC-1 staining relative to control; format: functional; set-up: scale not given: the % may be the effect or the level left; procedure, shortened: as §5
HepG2 [23] = assay: Cytotoxicity against human HepG2 cells assessed as cell viability at 1.32 ug/ml after 4 hrs by MTT assay relative to control; format: functional; settings: HepG2, 4 h, read-out: Activity; procedure, shortened: as §4
HepG2 [24] = assay: Induction of late apoptosis in human HepG2 cells assessed as induction of DNA fragmentation at 1 uM after 4 hrs by […] relative to control; format: functional; procedure, shortened: as §2
HepG2 [25] = assay: Induction of early apoptosis in human HepG2 cells assessed as decrease mitochondrial membrane potential at 0.5 uM after 4 hrs by JC-1 staining relative to control; format: functional; set-up: scale not given: the % may be the effect or the level left; procedure, shortened: as §5

C=CCc1ccc(OC)cc1 [ESTRAGOLE]
viability at 21.14 µg/mL (HepG2 [1]): 90.9% | Activity (HepG2 [2]): 4.9% | Activity (HepG2 [3]): Non-toxic | viability at 42.28 µg/mL (HepG2 [4]): 93.3% | viability at 5.28 µg/mL (HepG2 [5]): 104% | Activity (HepG2 [6]): Non-toxic | viability at 84.55 µg/mL (HepG2 [7]): 85% | Activity (HepG2 [8]): 15.9% | viability at 10.57 µg/mL (HepG2 [9]): 117% | viability at 21.14 µg/mL (HepG2 [10]): 92.7% | Activity (HepG2 [11]): 3.4% | viability at 42.28 µg/mL (HepG2 [12]): 108% | Activity (HepG2 [13]): Non-toxic | viability at 42.28 µg/mL (HepG2 [14]): 91.7% | viability at 21.14 µg/mL (HepG2 [15]): 110% | viability at 2.64 µg/mL (HepG2 [16]): 101% | viability at 0.67 µg/mL (HepG2 [17]): 106% | Activity (HepG2 [18]): 3.7% | Activity (HepG2 [19]): 12.3% | viability at 84.55 µg/mL (HepG2 [20]): 90.2% | viability at 84.55 µg/mL (HepG2 [21]): 103% | Activity (HepG2 [22]): 13.2% | viability at 1.32 µg/mL (HepG2 [23]): 94.8%

CN[C@@H]1C[C@H]2O[C@@](C)([C@@H]1OC)n1c3ccccc3c3c4c(c5c6ccccc6n2c5c31)C(=O)NC4 [STAUROSPORINE]
Activity (HepG2 [24]): 21.1%

CC(C)[C@@H]1NC(=O)[C@H](C)OC(=O)[C@@H](C(C)C)NC(=O)[C@@H](C(C)C)OC(=O)[C@H](C(C)C)NC(=O)[C@H](C)OC(=O)[C@@H](C(C)C)NC(=O)[C@@H](C(C)C)OC(=O)[C@H](C(C)C)NC(=O)[C@H](C)OC(=O)[C@@H](C(C)C)NC(=O)[C@@H](C(C)C)OC1=O [VALINOMYCIN]
Activity (HepG2 [25]): 40.3%

Reference: ChEMBL document CHEMBL3232976, “Investigation of the cytotoxic, genotoxic, and apoptosis-inducing effects of estragole isolated from fennel (Foeniculum vulgare)” (J Nat Prod, 2014)
